Assays:
[1] = Phototoxicity against human HaCaT cells assessed as cell viability at 1 uM after irradiation with light at 180 J/cm'2 for 30 mins by MTT assay; assay type: functional; settings: light or radiation study, 0.5 h, read-out: Activity
Method in brief: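 HaCaT screen at 1 µM porphyrin. Light 100 mW/cm² for 30 min (fluence 180 J/cm²). Viability by MTT, given as percent.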

[2] = Photostability of compound in aqueous media assessed as amount of soret band remaining after irradiation with white light at 100 mW/cm'2 for 30 mins by UV-spectrophotometric analysis; assay type: physicochemical; settings: read-out: Stability
Method in brief: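 Porphyrin in aqueous medium under white light, 100 mW/cm², sampled at intervals up to 30 min. Soret band absorbance tracked and given as percent remaining of the original.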

[3] = Dark toxicity against human HaCaT cells assessed as reduction in cell viability at >0.1 uM after 24 hrs by MTT assay; assay type: cell-based
Method in brief: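 HaCaT keratinocytes held with porphyrin in the dark for 24 h, no light exposure, over 0.01–1 µM (untreated control as 0). Viability read by MTT.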

[4] = Phototoxicity against human HaCaT cells assessed as cell viability at 0.01 uM after irradiation with white light at 120 J/cm'2 for 20 mins by MTT assay; assay type: functional; settings: light or radiation study, read-out: Activity
Method in brief: (§1)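 HaCaT PDT at 0.01, 0.03, 0.1, 0.3 and 1 µM porphyrin (untreated control as 0). Light 100 mW/cm² for 20 min (fluence 120 J/cm²). Viability by MTT. IC50 estimated from the roughly linear concentration–viability relationship.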

[5] = Phototoxicity against human HaCaT cells assessed as reduction in cell viability after irradiation with white light at 120 J/cm'2 for 20 mins by MTT assay; assay type: functional, cell-based; settings: light or radiation study; method in brief: as §1
[6] = Induction of singlet oxygen production assessed as amount of DPiBF remaining after irradiation with light at 9 mW/cm'2 for 30 mins by DPiBF photooxidation based spectrophotometric analysis (reference value: 80%); assay type: physicochemical; settings: 0.5 h
Method in brief: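 Singlet oxygen measured by DPiBF photooxidation in DMF. Light at 9 mW/cm² for 30 min. DPiBF absorbance at 415 nm reported as percent of the starting value.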

Row | SMILES | remaining at 0.5 h [2] [%] | Activity [6] [%] | viability at 1 µM [1] [%] | Activity [3] | viability at 0.01 µM [4] [%] | IC50 [5] [nM]
1 | Cc1ccc(-c2c3nc(c(-c4ccc(C)cc4)c4ccc([nH]4)c(-c4ccc(C)cc4)c4nc(c(-c5ccc(C)cc5)c5ccc2[nH]5)C=C4)C=C3)cc1 | – | – | 100 | – | – | –
2 | C[n+]1ccc(-c2c3nc(c(-c4ccccc4)c4nc(c(-c5cc[n+](C)cc5)c5ccc([nH]5)c(-c5ccccc5)c5ccc2[nH]5)C=C4)C=C3)cc1.[I-].[I-] | 91 | 18 | 19.5 | – | – | 136
3 | C[n+]1ccc(-c2c3nc(c(-c4cc[n+](C)cc4)c4ccc([nH]4)c(-c4cc[n+](C)cc4)c4nc(c(-c5cc[n+](C)cc5)c5ccc2[nH]5)C=C4)C=C3)cc1.[I-].[I-].[I-].[I-] | 98 | 22 | 26.6 | – | – | 59
4 | C1=Cc2nc1c(-c1ccccc1)c1ccc([nH]1)c(-c1ccccc1)c1nc(c(-c3ccccc3)c3ccc([nH]3)c2-c2ccccc2)C=C1 | – | – | 100 | – | – | –
5 | C[n+]1ccc(Sc2c(F)c(F)c(-c3c4nc(c(-c5c(F)c(F)c(Sc6cc[n+](C)cc6)c(F)c5F)c5ccc([nH]5)c(-c5c(F)c(F)c(Sc6cc[n+](C)cc6)c(F)c5F)c5nc(c(-c6c(F)c(F)c(Sc7cc[n+](C)cc7)c(F)c6F)c6ccc3[nH]6)C=C5)C=C4)c(F)c2F)cc1.[I-].[I-].[I-].[I-] | 89 | 25 | 20.3 | – | – | 240
6 | CC(=O)Oc1ccc(-c2c3nc(c(-c4ccc(OC(C)=O)cc4)c4ccc([nH]4)c(-c4ccc(OC(C)=O)cc4)c4nc(c(-c5ccc(OC(C)=O)cc5)c5ccc2[nH]5)C=C4)C=C3)cc1 | 83 | 29 | 100 | – | – | –
7 | COc1ccc(-c2c3nc(c(-c4ccc(OC)cc4)c4ccc([nH]4)c(-c4ccc(OC)cc4)c4nc(c(-c5ccc(OC)cc5)c5ccc2[nH]5)C=C4)C=C3)cc1 | 97 | 28 | 100 | – | – | –
8 | O=S(=O)([O-])c1ccc(-c2c3nc(c(-c4ccc(S(=O)(=O)[O-])cc4)c4ccc([nH]4)c(-c4ccc(S(=O)(=O)[O-])cc4)c4nc(c(-c5ccc(S(=O)(=O)[O-])cc5)c5ccc2[nH]5)C=C4)C=C3)cc1.[Na+].[Na+].[Na+].[Na+] | 91 | 24 | 76.1 | – | – | –
9 | Clc1ccc(-c2c3nc(c(-c4ccc(Cl)cc4)c4ccc([nH]4)c(-c4ccc(Cl)cc4)c4nc(c(-c5ccc(Cl)cc5)c5ccc2[nH]5)C=C4)C=C3)cc1 | – | – | 100 | – | – | –
10 | C1=Cc2nc1c(-c1ccc3ccccc3c1)c1ccc([nH]1)c(-c1ccc3ccccc3c1)c1nc(c(-c3ccc4ccccc4c3)c3ccc([nH]3)c2-c2ccc3ccccc3c2)C=C1 | – | 25 | 100 | – | – | –
11 | C[n+]1ccc(-c2c3nc(c(-c4cc[n+](C)cc4)c4ccc([nH]4)c(-c4cc[n+](C)cc4)c4nc(c(-c5ccccc5)c5ccc2[nH]5)C=C4)C=C3)cc1.[I-].[I-].[I-] | 97 | 12 | 23.9 | – | – | 67

Further lines, with some results ahead:

Row | remaining at 0.5 h [2] [%] | Activity [6] [%] | SMILES | viability at 1 µM [1] [%] | Activity [3] | viability at 0.01 µM [4] [%] | IC50 [5] [nM]
12 | 92 | 20 | C[n+]1ccc(-c2c3nc(c(-c4ccccc4)c4ccc([nH]4)c(-c4ccccc4)c4nc(c(-c5cc[n+](C)cc5)c5ccc2[nH]5)C=C4)C=C3)cc1.[I-].[I-] | 23.2 | Toxic | 69 | 52.3
13 | 97 | 28 | O=[N+]([O-])c1ccc(-c2c3nc(c(-c4ccccc4)c4ccc([nH]4)c(-c4ccc([N+](=O)[O-])cc4)c4nc(c(-c5ccccc5)c5ccc2[nH]5)C=C4)C=C3)cc1 | 95.2 | – | – | –
14 | 96 | 33 | O=[N+]([O-])c1ccc(-c2c3nc(c(-c4ccccc4)c4ccc([nH]4)c(-c4ccccc4)c4nc(c(-c5ccccc5)c5ccc2[nH]5)C=C4)C=C3)cc1 | 92.8 | – | – | –
15 | 96 | 59 | Nc1ccc(-c2c3nc(c(-c4ccccc4)c4ccc([nH]4)c(-c4ccccc4)c4nc(c(-c5ccccc5)c5ccc2[nH]5)C=C4)C=C3)cc1 | 100 | – | – | –
16 | – | 13 | C[n+]1ccc(-c2c3nc(c(-c4ccccc4)c4ccc([nH]4)c(-c4ccccc4)c4nc(c(-c5ccccc5)c5ccc2[nH]5)C=C4)C=C3)cc1.[I-] | 29.4 | – | – | 602
